Measurements collected from several papers.
Protocols differ between the studies behind these lines.
Target: Inhibitor of nuclear factor kappa-B kinase subunit alpha (CHUK, Homo sapiens, UniProt O15111)
Residues used in one study (O15111 1-745): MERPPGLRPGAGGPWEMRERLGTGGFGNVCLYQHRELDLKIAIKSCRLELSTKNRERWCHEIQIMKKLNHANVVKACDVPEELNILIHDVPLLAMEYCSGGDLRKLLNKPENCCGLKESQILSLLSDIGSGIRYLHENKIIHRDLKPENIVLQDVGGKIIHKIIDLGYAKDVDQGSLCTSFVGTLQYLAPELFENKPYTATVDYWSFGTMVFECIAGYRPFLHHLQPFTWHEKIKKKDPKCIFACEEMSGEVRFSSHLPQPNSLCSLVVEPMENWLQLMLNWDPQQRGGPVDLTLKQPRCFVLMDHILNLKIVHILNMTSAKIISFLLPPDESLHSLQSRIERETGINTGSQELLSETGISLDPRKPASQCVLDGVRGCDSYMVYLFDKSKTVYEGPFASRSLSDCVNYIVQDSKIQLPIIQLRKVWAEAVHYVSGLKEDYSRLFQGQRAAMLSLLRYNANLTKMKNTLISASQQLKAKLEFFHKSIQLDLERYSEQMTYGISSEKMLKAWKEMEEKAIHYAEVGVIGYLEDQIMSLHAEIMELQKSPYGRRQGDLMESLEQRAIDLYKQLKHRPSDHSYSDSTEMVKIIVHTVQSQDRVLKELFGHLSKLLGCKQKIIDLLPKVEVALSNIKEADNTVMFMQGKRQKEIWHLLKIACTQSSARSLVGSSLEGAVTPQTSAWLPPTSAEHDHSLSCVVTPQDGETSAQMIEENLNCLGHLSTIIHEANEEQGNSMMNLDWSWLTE

For `O=C(N1CCS(=O)(=O)CC1)N1C[C@H](c2ccc(OC(F)(F)F)cc2)C[C@H](c2nc(C3CC3)no2)C1`, the remaining binding was 97% (cell-free assay, competition with immobilised ligand; 1 µM).
For `Cc1ccc(NC(=O)c2ccc(CN3CCN(C)CC3)cc2)cc1Nc1nc(-c2cccnc2)cs1`, the remaining signal was 96.2% (cell-free assay; 0.5 µM).
With `CCS(=O)(=O)c1cc2cc(C[C@@](O)(CC(C)(C)c3ccc(F)cc3C(N)=O)C(F)(F)F)[nH]c2cn1` the remaining binding was 95% (cell-free assay, competition with immobilised ligand; 1 µM).
The inhibition of `O=C(Nc1nccs1)C(c1cc(F)ccc1O)N1Cc2ccccc2C1=O` (centres unmarked) is reported as 16% (enzyme activity, inhibitor; 1 µM).
`CCN(CC)CCNC(=O)c1c(C)[nH]c(/C=C2\C(=O)Nc3ccc(F)cc32)c1C` gave an inhibition of -1% (enzyme activity, inhibitor; 0.3 µM).
`C[C@H](NC(=O)c1cnc2n1[C@](C)(Cc1ccc(C#N)cc1)C(=O)N2c1cc(Cl)c(F)c(Cl)c1)C(=O)NC1(c2ccccn2)CC1` gave a remaining binding of 100% (cell-free assay, competition with immobilised ligand; 1 µM).
The inhibition of `CCCS(=O)(=O)Nc1ccc(F)c(C(=O)c2c[nH]c3ncc(-c4ccc(Cl)cc4)cc23)c1F` is reported as under 10% (enzyme activity, inhibitor; 1 µM).
`Cc1sc(C(=O)NC2COC2)cc1-n1cc(NC(=O)Nc2c(F)cccc2Cl)cn1` has a remaining activity of 101% (enzyme activity, inhibitor; 10 µM).
With `CC(=O)N1CCC(c2ccc(C(=O)NC3=NCCN3)cc2C(F)(F)F)CC1` the remaining binding was 90% (cell-free assay, competition with immobilised ligand; 1 µM).
With `CC(C)(O)[C@H]1CC[C@H](Nc2ccc3ncc(-c4cccc(C(F)(F)F)c4)n3n2)CC1` the remaining activity was 83.6% (enzyme activity, inhibitor; 1 µM).
`NS(=O)(=O)c1cc(NC(=O)Cc2ccccc2)ccc1Oc1cccc(Cl)c1` gave a remaining binding of 63% (cell-free assay, competition with immobilised ligand; 1 µM).
With `c1ccc(CNc2nc(N3CCOc4ccccc43)nc3c2CCCC3)cc1` the inhibition was 10.8% (target engagement in cells, inhibitor, chemoproteomics; 20 mM).
With `CNC(=O)c1cc(Oc2ccc(NC(=O)Nc3ccc(Cl)c(C(F)(F)F)c3)cc2)ccn1` the inhibition was -35% (enzyme activity, inhibitor; 10 µM).
`CNCc1ccc(-c2cc(-c3nc(-c4ccc(S(=O)(=O)C(C)C)cc4)cnc3N)on2)cc1` gave an inhibition of 17% (enzyme activity, inhibitor; 0.4 µM).
`Cc1ccc(C(=O)NCc2ccsc2)cc1C#Cc1cn(C(C)C)c2ncnc(N)c12` gave an activity vs control of 102% (enzyme activity, inhibitor; 1 µM).
`O=C1Nc2ccc(Cl)cc2C1=Cc1cc(Cl)c(O)c(Cl)c1` has a remaining signal of 97% (cell-free assay; 0.5 µM).
For `Cc1ccc(C(=O)Nc2ccc(CN3CCN(C)CC3)c(C(F)(F)F)c2)cc1C#Cc1cnc2cccnn12`, the remaining activity was 19% (enzyme activity, inhibitor; 23.5 nM).
The remaining signal of `O=C1NC(=O)c2cc(Nc3ccc(F)cc3)c(Nc3ccc(F)cc3)cc21` is reported as 99.2% (cell-free assay, inhibitor; 0.5 µM).
For `CN([C@@H]1CCc2c(CC(=O)O)c3cc(S(C)(=O)=O)ccc3n2C1)S(=O)(=O)c1ccc(F)cc1`, the remaining binding was 100% (cell-free assay, competition with immobilised ligand; 1 µM).
`CCCCNc1ncc2c(-c3ccc(F)cc3)nn(C[C@H]3CC[C@H](N)CC3)c2n1` has an inhibition of 4.9% (target engagement in cells, inhibitor, chemoproteomics; 20 mM).
For `CCN(CC)c1ccc(C2=NNC(=O)CC2C)cc1[N+](=O)[O-]` (centres unmarked), the remaining activity was 109% (enzyme activity, inhibitor; 10 µM).
`CN(C)C(=O)Cn1cc(-c2nc(C3(c4ccc(-c5cnc(N)nc5)cc4)CC3)no2)cn1` gave a remaining binding of 100% (cell-free assay, competition with immobilised ligand; 1 µM).
`CC(C)(C)c1nc(-c2cccc(NS(=O)(=O)c3c(F)cccc3F)c2F)c(-c2ccnc(N)n2)s1` has a remaining activity of 97% (enzyme activity, inhibitor, radiometric; 1 µM).
